BB579 growth dn = reduces growth of yeast BB579 in restrictive medium; S. cerevisiae BB579 growth, OD615, 48 h; inhibition, % at 10 µM; hit rate 0.51% among 140,000;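 active = inhibition above a set limit, 3 SD over the mean compound inhibition, cut at about 44% in these data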
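Material: Saccharomyces cerevisiae DeaD strain BB579, replicative lifespan model yeast; buffer or medium: CSMM-D restrictive synthetic medium containing dextrose (glucose); compound: 10 µM single dose, DMSO 0.25%; timing: 48 h compound exposure at 30 °C after 4 h preincubation; signal: turbidity as optical density at 615 nm; benchmarks: positive control amphotericin B 10 µg/mL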
WT yeast gro inh = growth inhibition of WT yeast, mitochondrial fusion screen | mitochondrial fusion phenotypic screen, WT strain | inhibition, % at 10 µM | hit rate 2.1% among 190,000 | AID 1362; in the data active = inhibition above about 58%; tested in S. cerevisiae
Yeast life ext = yeast lifespan extension; S. cerevisiae growth with nicotinamide, OD615; deaD strain in restrictive glucose medium; inhibition of the nicotinamide effect, % at 10 µM; hit rate 0.68% among 130,000;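 active = inhibition above a set limit, placed 3 SD over the median of all compounds, cut at about 26% in these data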;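 note: 0% = nicotinamide-treated wells and 100% = cells grown without nicotinamide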
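Assay system: engineered S. cerevisiae DeaD replicative-lifespan strain, galactose-grown log-phase cells; Buffer or medium: CSMM-D glucose medium, restrictive; Probe or stimulus: nicotinamide 1.5 mM; Compound: single dose 10 µM compound, 0.25% DMSO; Schedule: 4 h preincubation then 48 h treatment at 30 °C; Technique: OD615 measurement.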
RAM network inh = inhibitors of the yeast RAM network | inhibition, % at 50 µM | S. cerevisiae dse1pr::URA3 reporter, 5-FOA growth OD615, 2 d; analog-sensitive cbk1-as2 kinase mutant strain | hit rate 1.8% among 190,000;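 active = inhibition above a set limit, 3 SD over mean compound inhibition, cut at about 8.4% in these data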;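 note: 0% = DMSO-only wells with no growth and 100% = 10 µM 1-NA-PP1 full growth; inhibition rescues growth on 5-FOA so higher OD means more RAM inhibition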
* = called active by the depositor; . = not tested or not shown. An excerpt weighted towards active compounds, which were near 4.3% of everything screened.

SMILES | BB579 growth dn | WT yeast gro inh | Yeast life ext | RAM network inh
Cc1cc2cc(CCNC(=O)c3ccc(Br)o3)c(=O)[nH]c2cc1C | -23.8 | 95.8* | -15.8 | 0.9
CCC(c1nnnn1C(C)(C)C)N1CCN(c2cc(Cl)ccc2C)CC1 (centres undefined) | -61.7 | 72.7* | -16.2 | 1.2
COC(=O)Cn1ccc(N(C)C)c(C#N)c1=O | 8.1 | 59.7* | -12.4 | 0.8
CCOC(=O)CSC1=NC(=O)/C(=C/c2ccc(OC)cc2)S1 | -4.8 | 18.2 | 56.6* | 0.8
CCOc1cccc(Oc2ncccc2C(=O)/C(C#N)=C/N(C)C)c1 | -39.7 | 95.1* | -27.4 | 0.1
CC(C)(C)C(=O)Nc1cc(NC(=O)C(C)(C)C)cc(C(=O)Nc2cc(C(=O)O)cc(C(=O)O)c2)c1 | -24.2 | -10.4 | -2.6 | 1.6
COc1cccc(-c2nnc3sc(C4CCCCC4)nn23)c1 | -7.0 | -10.7 | -13.9 | -2.5
CC(C)NS(=O)(=O)c1ccc(NC(=O)C2CC3C=CC2C3)cc1 (centres undefined) | -28.8 | 75.1* | -7.5 | 1.9
C=CCn1c(Cc2cccs2)nnc1SCC(=O)c1cccc(Br)c1 | -34.9 | -7.5 | -6.8 | 1.4
Cc1ccc[n+](CC(=O)Nc2cc(C(F)(F)F)ccc2Cl)c1 | -24.3 | 15.8 | -7.0 | 1.7
Cc1c(CC=C(Cl)Cl)c(=O)[nH]c2c(C)cccc12 | -24.0 | 13.8 | -0.6 | 4.3
CC(=O)NCCn1c(SCc2cc(=O)n3cc(Cl)ccc3n2)nc2ccccc2c1=O | -27.6 | -14.1 | -8.8 | 10.9*
C=C(C)CNC(=S)Nc1cccc2cnccc12 | 3.1 | -7.2 | -3.2 | -0.2
Cc1ccc(S(=O)(=O)N/N=c2\oc3ccccc3cc2C(=O)Nc2cccc(C)c2)cc1 | -15.4 | -16.6 | -3.4 | 3.5
c1ccc(CSc2nnc3ccc(-c4ccco4)nn23)nc1 | . | -2.7 | . | -0.1
CC(=O)Nc1ccc(NC(=O)C2CC(=O)N(c3ccccc3Cl)C2)cc1 (centres undefined) | . | -8.0 | . | 0.4
CSc1nc(N2CCCC2)c2c(c1C#N)CC(C)(C)OC2 | 1.0 | 3.6 | -6.6 | 0.3
CC12CCC(C(=O)Nc3cccc4ccccc34)(C1Br)C2(C)C (centres undefined) | -32.6 | 40.9 | 5.3 | 0.0
Cc1cc2ccccc2n1CCNC(=O)C(C)C | -9.5 | 18.3 | -3.3 | -0.5
Cc1ccccc1-c1noc(C23CC4CC(CC(C4)C2)C3)n1 | -12.6 | 80.5* | -9.3 | 1.7
COc1ccccc1N1CCN(C(=O)CCc2c[nH]c3ccccc23)CC1 | . | 12.2 | . | 2.1
COC(=O)c1c(NC(=O)c2ccc(N(C)S(=O)(=O)c3ccc(C)cc3)cc2)sc2c1CCCC2 | -34.5 | 5.2 | 8.8 | 4.3
Cc1ccc(S(=O)(=O)CC(=O)Nc2nc(-c3ccccc3)cs2)cc1 | -9.2 | 60.6* | 0.5 | 2.2
N#Cc1nc(-c2ccc(OCc3ccccc3)cc2)oc1N1CCC(C(N)=O)CC1 | -2.5 | 3.8 | -23.2 | 8.6*
Cc1ccc(NC(=O)C(Nc2cccc(C)c2)c2ccccc2)cc1 (centres undefined) | -22.0 | 70.4* | -0.7 | 3.7
SMILES | BB579 growth dn | WT yeast gro inh | Yeast life ext | RAM network inh
N=c1n(CCN2CCOCC2)c2ccccc2n1CC(=O)c1ccc(Cl)c(Cl)c1 | 94.9* | 9.3 | -28.0 | 0.3
CCOC(=O)c1c(C)oc2c1c(C=NCCO)c(O)c1ccccc12 | . | 4.1 | . | 2.3
COc1ccc(S(=O)(=O)CCC(=O)N2CCN(c3ccc(F)cc3)CC2)cc1 | . | 4.1 | . | 10.2*
Clc1ccc(OCCn2c(-c3ccco3)nc3ccccc32)cc1 | -51.6 | 83.0* | -6.5 | -2.0
Cc1ccc(CNCC(O)(c2ccccc2)c2ccc(Cl)cc2)cc1 (centres undefined) | . | 69.1* | . | 1.1
CCC(OC(=O)c1cc2sccc2n1C)C(=O)NCc1ccco1 (centres undefined) | -74.8 | 74.9* | -7.4 | 1.8
CC1CC(C)CN(C(=O)c2cc3c(s2)CCC3)C1 (centres undefined) | -48.3 | 4.1 | -2.0 | 0.9
O=C(Nc1ccc2c(c1)OCO2)c1ccc2c(c1)OCO2 | -21.5 | 6.8 | -6.4 | -0.1
O=C(Nc1ccccc1Cc1ccccc1)c1ccccc1NS(=O)(=O)c1ccc(Cl)s1 | -40.9 | 76.0* | 15.2 | 6.7
Cc1oncc1-c1csc(-c2ccccc2)n1 | . | 13.1 | . | -1.0
FC(F)(F)c1cnc(N2CCC(=NOCc3ccc(Cl)cc3)CC2)c(Cl)c1 | -15.0 | 63.2* | -11.8 | -0.3
CCN=C1S/C(=C\c2ccc(N3CCOCC3)cc2C)C(=O)N1CC | -23.4 | -22.5 | 4.8 | 10.5*
CNC(=O)Cn1nc(-c2ccc(C)c(S(=O)(=O)N(C)C)c2)c2ccccc2c1=O | -16.6 | -1.3 | . | -0.7
COC(=O)c1ccccc1S(=O)c1snnc1C (centres undefined) | . | -9.0 | . | 1.0
O=C(CSc1ccc(-c2cccc([N+](=O)[O-])c2)nn1)NC1CCCC1 | . | 5.4 | . | 1.4
COc1ccc(C(=O)/C=C/Nc2ccc(C)cn2)cc1OC | 52.0* | 3.4 | . | 1.9
CCN(CC)S(=O)(=O)N1CCC(C(=O)NCc2ccco2)CC1 | . | -3.0 | . | -0.6
N=c1c2c(ncn1Cc1ccco1)Oc1ccc3ccccc3c1C2c1ccccc1 (centres undefined) | -39.3 | 65.8* | 5.6 | -1.0
Cc1ccccc1NS(=O)(=O)c1ccc(NC(=O)CSCc2ccc(Br)cc2)cc1 | -3.6 | 65.9* | -7.3 | 6.7
Cc1ccc(S(=O)(=O)N/N=C/c2cccn2-c2ccc(Cl)cc2)cc1 | -28.9 | -3.4 | 3.1 | 4.7
COc1ccc2c(c1)CCc1c(C(=O)N3CC4(C)CC3CC(C)(C)C4)noc1-2 (centres undefined) | -80.8 | 73.2* | -9.7 | 8.1
O=C(O)c1[nH]c2ccc(Cl)cc2c1CC(=O)N1CCN(c2ccccc2)CC1 | -26.3 | 19.2 | -11.2 | 11.4*
O=C(CCSc1ccccc1)NC(=O)COC(=O)c1ccc(OC(F)F)cc1 | -22.8 | 14.3 | -1.6 | 0.7
Cc1cc(O)c(/C=N/Nc2cccc(Cl)c2)c(=O)o1 | 97.6* | 44.5 | -25.6 | -1.2
CCCCS(=O)(=O)/C=C\C=C/S(=O)(=O)CCCC | -51.0 | 87.6* | 14.5 | -1.7
SMILES | BB579 growth dn | WT yeast gro inh | Yeast life ext | RAM network inh
O=C(/C=C/NNC(=O)c1cccc(Br)c1)c1cccc(Br)c1 | -108.8 | -0.5 | 27.5* | 2.0
Cc1ccc([N+](=O)[O-])cc1NC(=S)NC(=O)CC(C)(C)C | -46.4 | 68.4* | -7.3 | 6.9
O=C(Oc1c(Cl)cc(Cl)c2cccnc12)c1cccc([N+](=O)[O-])c1 | 99.8* | 56.4 | -11.8 | -0.6
CCOC(=O)Cc1cnc(NC(=O)CSc2nc(C)c(CC)c(=O)[nH]2)s1 | . | 0.1 | . | -0.8
O=C(Nc1ccc(Cl)cc1)N1CCN(c2ccc3nnc(-c4ccc(F)cc4)n3n2)CC1 | -31.2 | 80.3* | -13.1 | 1.6
c1ccc(-c2nc(-c3cccs3)[nH]c2-c2ccccc2)cc1 | -31.4 | 3.9 | -19.8 | -0.1
O=C(C1CCCO1)N1CCN(C(=S)Nc2ccccc2Cl)CC1 (centres undefined) | 5.7 | -21.1 | -4.8 | 1.2
CCOc1ccc(NC(=S)N(Cc2ccc(N(C)C)cc2)Cc2ccco2)cc1 | -13.8 | 59.0* | -12.1 | 2.4
O=C(NNC(=O)C1CC(c2cccnc2)=NO1)Nc1cccc(F)c1 (centres undefined) | 8.8 | 16.2 | -15.3 | 2.5

From PubChem BioAssay
